Active and inactive are the calls of the source. No cut-off for these calls is given here.

The values below come from ChEMBL document CHEMBL2176911 (J Med Chem, 2012).

The test system of assay [1] is HT-22. Briefly: Neuroprotective activity against glutamate-induced toxicity in mouse HT22 cells after 24 hrs by MTS assay. It counts as functional, cell-based. (Formazan colour is commonly taken as a measure of viable cells.)
The target in assay [2] is Dual specificity protein kinase CLK3 (Mus musculus) (UniProt O35492). Briefly: Inhibition of mouse recombinant GST-tagged CLK3 expressed in Escherichia coli using GRSRSRSRSRSR as substrate and [gamma33P]ATP at 10 uM after 30 mins by scintillation counting. In a few lines:
(§1)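 Radiometric kinase assay with the RS peptide as substrate and 15 μM [γ-33P]ATP.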

Assay [3] deals with Dual specificity tyrosine-phosphorylation-regulated kinase 1A (Homo sapiens) (UniProt Q13627). As to the kind of experiment: Inhibition of human recombinant GST-tagged DYRK1A expressed in Escherichia coli using GRSRSRSRSRSR as substrate and [gamma33P]ATP at 15 uM after 30 mins by scintillation counting.
For assay [4], the target named is Dual specificity protein kinase CLK1 (Mus musculus) (UniProt P22518). As to the kind of experiment: Inhibition of mouse recombinant GST-tagged CLK1 expressed in Escherichia coli using GRSRSRSRSRSR as substrate and [gamma33P]ATP at 10 uM after 30 mins by scintillation counting. The gist of the method:
as §1

In assay [5] the target is T1, Dual specificity tyrosine-phosphorylation-regulated kinase 2 (Homo sapiens) (UniProt Q92630).
T1 sequence (whole entry): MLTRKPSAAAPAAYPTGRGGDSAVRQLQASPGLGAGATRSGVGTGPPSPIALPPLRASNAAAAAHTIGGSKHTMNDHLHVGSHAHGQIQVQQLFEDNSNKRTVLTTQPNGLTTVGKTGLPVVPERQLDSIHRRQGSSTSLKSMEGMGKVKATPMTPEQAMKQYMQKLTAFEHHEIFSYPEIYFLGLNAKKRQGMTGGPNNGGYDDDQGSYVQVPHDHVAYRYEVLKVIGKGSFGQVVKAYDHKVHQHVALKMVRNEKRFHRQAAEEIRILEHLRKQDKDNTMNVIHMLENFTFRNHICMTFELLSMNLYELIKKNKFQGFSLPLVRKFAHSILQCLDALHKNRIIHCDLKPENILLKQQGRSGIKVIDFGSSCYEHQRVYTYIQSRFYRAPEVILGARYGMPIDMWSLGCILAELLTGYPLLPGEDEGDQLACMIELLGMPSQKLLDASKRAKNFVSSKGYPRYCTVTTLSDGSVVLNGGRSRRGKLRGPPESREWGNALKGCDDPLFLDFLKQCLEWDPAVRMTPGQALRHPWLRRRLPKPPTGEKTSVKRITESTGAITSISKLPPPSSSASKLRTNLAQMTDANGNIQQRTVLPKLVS
Briefly: Inhibition of human recombinant GST-tagged DYRK2 expressed in Escherichia coli using GRSRSRSRSRSR as substrate and [gamma33P]ATP at 10 uM after 30 mins by scintillation counting.

Assay [6] deals with HT-22. As to the kind of experiment: Inhibition of GSK3-mediated […] phosphorylation in mouse HT22 cells at 10 uM after 24 hrs by Western blot analysis in presence of MG132. It counts as cell-based. A general note: Immunoblotting shows a protein as a band on a membrane.
Assay [7] deals with Dual specificity protein kinase CLK4 (Mus musculus, UniProt O35493). As to the kind of experiment: Inhibition of mouse recombinant GST-tagged CLK4 expressed in Escherichia coli using GRSRSRSRSRSR as substrate and [gamma33P]ATP after 30 mins by scintillation counting.
Dual specificity protein kinase CLK4 (Mus musculus, UniProt O35493), sequence (O35493 whole entry): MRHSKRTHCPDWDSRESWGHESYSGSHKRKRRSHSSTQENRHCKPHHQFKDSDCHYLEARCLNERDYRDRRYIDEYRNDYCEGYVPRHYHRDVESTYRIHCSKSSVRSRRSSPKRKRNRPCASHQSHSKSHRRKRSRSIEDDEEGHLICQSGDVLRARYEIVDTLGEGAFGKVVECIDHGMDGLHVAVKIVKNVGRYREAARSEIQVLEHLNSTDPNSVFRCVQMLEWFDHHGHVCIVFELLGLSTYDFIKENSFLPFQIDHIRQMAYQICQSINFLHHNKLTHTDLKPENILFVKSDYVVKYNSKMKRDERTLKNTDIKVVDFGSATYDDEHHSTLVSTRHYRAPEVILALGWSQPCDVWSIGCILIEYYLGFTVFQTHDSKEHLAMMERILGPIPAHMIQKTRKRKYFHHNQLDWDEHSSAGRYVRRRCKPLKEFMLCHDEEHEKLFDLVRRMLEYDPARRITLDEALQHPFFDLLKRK
Assay [8] deals with Dual specificity protein kinase CLK3 (Homo sapiens, UniProt P49761). Briefly: Binding affinity to CLK3.
Assay [9] has as its target Dual specificity tyrosine-phosphorylation-regulated kinase 3 (Homo sapiens, UniProt O43781). Briefly: Inhibition of human recombinant GST-tagged DYRK3 expressed in Escherichia coli using GRSRSRSRSRSR as substrate and [gamma33P]ATP after 30 mins by scintillation counting.
Assay [10] has as its target Dual specificity protein kinase CLK4 (Homo sapiens, UniProt Q9HAZ1). As to the kind of experiment: Binding affinity to CLK4.
The nature of assay [11]: Binding affinity to casein kinase 1.
The target of assay [12] is Glycogen synthase kinase-3 (Sus scrofa, UniProt B2LUN4+I6LNT8). Briefly: Inhibition of pig GSK3alpha/beta isolated from brain using YRRAAVPPSPSLSRHSSPHQ-phosphoS-EDEEE as substrate and [gamma33P]ATP after 30 mins by scintillation counting. In a few lines: (§2)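 Panel of purified kinases (recombinant from several species plus native enzymes), each assayed radiometrically over a range of inhibitor concentrations; IC50 in μM calculated from the dose-response curves.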

The target of assay [13] is Cyclin-dependent kinase 7/ cyclin H (Homo sapiens, UniProt P50613). Briefly: Inhibition of human recombinant CDK7/cyclin H expressed in insect cell using YSPTSPSYSPTSPSYSPTSPSKKKK as substrate and [gamma33P]ATP after 30 mins by scintillation counting. The gist of the method:
as §2

The target in assay [14] is Dual specificity protein kinase CLK1 (Mus musculus, UniProt P22518). As to the kind of experiment: Inhibition of mouse recombinant GST-tagged CLK1 expressed in Escherichia coli using GRSRSRSRSRSR as substrate and [gamma33P]ATP after 30 mins by scintillation counting. The gist of the method: as §2
Dual specificity protein kinase CLK1, sequence (P22518 whole entry): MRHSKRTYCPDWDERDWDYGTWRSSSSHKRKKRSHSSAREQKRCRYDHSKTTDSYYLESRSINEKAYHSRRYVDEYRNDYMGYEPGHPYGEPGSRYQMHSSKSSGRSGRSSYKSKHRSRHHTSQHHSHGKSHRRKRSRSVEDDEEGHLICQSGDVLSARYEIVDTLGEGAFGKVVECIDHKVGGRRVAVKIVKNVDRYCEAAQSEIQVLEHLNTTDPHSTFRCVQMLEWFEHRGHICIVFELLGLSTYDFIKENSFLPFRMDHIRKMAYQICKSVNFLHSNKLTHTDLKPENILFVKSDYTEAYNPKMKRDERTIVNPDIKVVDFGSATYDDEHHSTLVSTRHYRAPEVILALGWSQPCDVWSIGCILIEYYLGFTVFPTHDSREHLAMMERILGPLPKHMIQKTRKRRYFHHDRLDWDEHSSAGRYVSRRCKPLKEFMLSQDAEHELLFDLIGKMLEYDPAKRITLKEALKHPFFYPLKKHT
For a further assay, the target named is CDK9/cyclin T1 (Homo sapiens, UniProt P50750). Briefly: Inhibition of human recombinant CDK9/cyclin T expressed in insect cell using YSPTSPSYSPTSPSYSPTSPSKKKK as substrate and [gamma33P]ATP after 30 mins by scintillation counting. The gist of the method:
as §2

For assay [15], the target named is Mitogen-activated protein kinase 1 (Rattus norvegicus, UniProt P63086). Briefly: Inhibition of rat recombinant ERK2 using Ets1 as substrate and [gamma33P]ATP as substrate after 30 mins by scintillation counting. In a few lines:
as §2

Assay [16] has as its target Dual specificity tyrosine-phosphorylation-regulated kinase 2 (Homo sapiens, UniProt Q92630). As to the kind of experiment: Inhibition of human recombinant GST-tagged DYRK2 expressed in Escherichia coli using GRSRSRSRSRSR as substrate and [gamma33P]ATP after 30 mins by scintillation counting.
The nature of assay [17]: Inhibition of pig […] isolated from brain using RRKHAAIGpSAYSITA as substrate and [gamma33P]ATP after 30 mins by scintillation couting. The arrangement: species or system Sus scrofa. In a few lines:
as §2

Assay [18] addresses T1, Dual specificity tyrosine-phosphorylation-regulated kinase 2 (Homo sapiens). Briefly: Binding affinity to DYRK2.
Assay [19] deals with Dual specificity protein kinase CLK3 (Mus musculus, UniProt O35492). Briefly: Inhibition of mouse recombinant GST-tagged CLK3 expressed in Escherichia coli using GRSRSRSRSRSR as substrate and [gamma33P]ATP after 30 mins by scintillation counting. The gist of the method: as §2
Dual specificity protein kinase CLK3 (Mus musculus, UniProt O35492), sequence (O35492 whole entry): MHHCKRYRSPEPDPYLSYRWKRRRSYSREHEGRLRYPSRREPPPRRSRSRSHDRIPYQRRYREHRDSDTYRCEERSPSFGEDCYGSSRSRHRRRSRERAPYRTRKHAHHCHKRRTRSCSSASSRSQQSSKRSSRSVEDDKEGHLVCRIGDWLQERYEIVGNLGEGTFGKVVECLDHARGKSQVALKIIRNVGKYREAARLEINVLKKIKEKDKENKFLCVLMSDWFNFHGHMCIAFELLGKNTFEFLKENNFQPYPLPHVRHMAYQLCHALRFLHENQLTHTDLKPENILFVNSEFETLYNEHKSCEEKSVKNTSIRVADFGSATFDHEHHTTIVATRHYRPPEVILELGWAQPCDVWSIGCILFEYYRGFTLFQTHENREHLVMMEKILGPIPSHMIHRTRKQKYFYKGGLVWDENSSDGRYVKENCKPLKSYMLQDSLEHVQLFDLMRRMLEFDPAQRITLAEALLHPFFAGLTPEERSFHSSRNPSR
The target of assay [20] is T2, Dual specificity tyrosine-phosphorylation-regulated kinase 4 (Homo sapiens, UniProt Q9NR20).
T2 sequence (Q9NR20 whole entry): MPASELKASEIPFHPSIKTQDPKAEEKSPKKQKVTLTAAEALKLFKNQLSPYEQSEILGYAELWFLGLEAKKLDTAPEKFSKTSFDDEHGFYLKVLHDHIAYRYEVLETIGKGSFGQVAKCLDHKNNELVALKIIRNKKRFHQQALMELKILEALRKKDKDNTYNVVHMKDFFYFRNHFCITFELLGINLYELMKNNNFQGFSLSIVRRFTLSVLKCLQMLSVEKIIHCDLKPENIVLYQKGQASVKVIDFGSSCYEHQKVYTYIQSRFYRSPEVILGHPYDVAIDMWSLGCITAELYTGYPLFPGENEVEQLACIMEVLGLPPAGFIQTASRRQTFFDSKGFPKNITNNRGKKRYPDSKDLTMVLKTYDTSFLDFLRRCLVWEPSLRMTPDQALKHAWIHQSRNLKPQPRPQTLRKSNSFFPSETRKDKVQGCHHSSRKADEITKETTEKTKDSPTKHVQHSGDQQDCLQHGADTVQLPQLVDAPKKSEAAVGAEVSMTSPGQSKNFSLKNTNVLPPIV
As to the kind of experiment: Inhibition of human recombinant GST-tagged DYRK4 expressed in Escherichia coli using GRSRSRSRSRSR as substrate and [gamma33P]ATP after 30 mins by scintillation counting.

A short description of assay [21]: Inhibition of starfish CDK1/cyclin B using histone H1 as substrate and [gamma33P]ATP after 30 mins by scintillation counting. On the set-up: species or system Asteroidea. In a few lines: as §2
In assay [22] the target is Serine/threonine-protein kinase pim-1 (Homo sapiens, UniProt P11309). Briefly: Inhibition of human recombinant PIM1 expressed in Escherichia coli using histone H1 as substrate and [gamma33P]ATP after 30 mins by scintillation counting.
Serine/threonine-protein kinase pim-1, sequence (P11309 whole entry): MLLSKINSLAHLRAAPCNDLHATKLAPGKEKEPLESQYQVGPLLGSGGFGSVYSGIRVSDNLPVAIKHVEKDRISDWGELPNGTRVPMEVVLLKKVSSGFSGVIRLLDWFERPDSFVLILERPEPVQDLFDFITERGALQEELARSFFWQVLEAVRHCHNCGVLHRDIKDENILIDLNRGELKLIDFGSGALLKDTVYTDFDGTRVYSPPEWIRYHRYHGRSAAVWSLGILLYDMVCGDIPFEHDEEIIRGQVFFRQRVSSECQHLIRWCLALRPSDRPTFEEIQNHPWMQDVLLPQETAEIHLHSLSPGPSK
Assay [23] addresses Cyclin-dependent kinase 2/cyclin A (Homo sapiens, UniProt P24941). Briefly: Inhibition of CDK2/cyclin A using [gamma33P]ATP after 30 mins by scintillation counting. It is filed as protein-complex assay. The gist of the method:
as §2

The nature of assay [24]: Inhibition of Plasmodium falciparum recombinant GSK3 expressed in Escherichia coli using YRRAAVPPSPSLSRHSSPHQ-phosphoS-EDEEE as substrate and [gamma33P]ATP after 30 mins by scintillation counting. The gist of the method: as §2
The target in assay [25] is Dual specificity protein kinase CLK1 (Homo sapiens) (UniProt P49759). As to the kind of experiment: Binding affinity to CLK1.
Dual specificity protein kinase CLK1 (Homo sapiens), sequence (P49759 whole entry, looked up): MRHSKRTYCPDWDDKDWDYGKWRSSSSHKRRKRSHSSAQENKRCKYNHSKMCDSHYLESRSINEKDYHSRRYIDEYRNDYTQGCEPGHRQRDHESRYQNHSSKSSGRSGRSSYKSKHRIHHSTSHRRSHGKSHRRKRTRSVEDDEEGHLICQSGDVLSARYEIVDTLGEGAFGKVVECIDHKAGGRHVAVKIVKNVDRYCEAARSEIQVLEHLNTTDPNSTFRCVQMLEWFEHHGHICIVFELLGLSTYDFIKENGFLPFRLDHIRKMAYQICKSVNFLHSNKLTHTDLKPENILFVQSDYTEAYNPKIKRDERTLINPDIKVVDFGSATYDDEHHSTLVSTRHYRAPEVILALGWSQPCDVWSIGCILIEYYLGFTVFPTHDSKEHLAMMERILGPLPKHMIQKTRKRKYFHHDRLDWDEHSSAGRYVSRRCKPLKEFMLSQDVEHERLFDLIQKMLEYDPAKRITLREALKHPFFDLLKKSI
For assay [26], the target named is Casein kinase II (Homo sapiens) (UniProt P67870+P68400+P19784). As to the kind of experiment: Inhibition of human recombinant CK2 using RRREDEESDDEE as substrate and [gamma33P]ATP at 10 uM after 30 mins by scintillation counting. It is filed as protein-complex assay.
Assay [27] is described as follows: Inhibition of Leishmania major recombinant CK1 expressed in Escherichia coli using RRKHAAIGpSAYSITA as substrate and [gamma33P]ATP after 30 mins by scintillation counting. In a few lines:
as §2

In assay [28] the target is Dual specificity tyrosine-phosphorylation-regulated kinase 1A (Rattus norvegicus) (UniProt Q63470). The note with it: CD Sprague-Dawley, 4.5 to 45 uM.
Assay [29] has as its target Dual specificity protein kinase CLK2 (Mus musculus, UniProt O35491). As to the kind of experiment: Inhibition of mouse recombinant GST-tagged CLK2 expressed in Escherichia coli using GRSRSRSRSRSR as substrate and [gamma33P]ATP after 30 mins by scintillation counting. In a few lines: as §2
Assay [30] relates to HT-22. As to the kind of experiment: Inhibition of GSK3 in mouse HT22 cells at 10 uM after 4 hrs. It counts as cell-based.
Assay [31] concerns the target Dual specificity tyrosine-phosphorylation-regulated kinase 1A (Mus musculus) (UniProt Q61214). As to the kind of experiment: Inhibition of DYRK1A in mouse HT22 cells at 10 uM after 4 hrs. It counts as cell-based. The note with it: HT-22.

Dual specificity protein kinase CLK3 (Mus musculus), sequence (O35492 whole entry): as the sequence (O35492 whole entry) above
Dual specificity protein kinase CLK1 (Mus musculus), sequence (P22518 whole entry, looked up): as the sequence (P22518 whole entry) above
Cyclin-dependent kinase 7/ cyclin H, sequence (P51946 whole entry): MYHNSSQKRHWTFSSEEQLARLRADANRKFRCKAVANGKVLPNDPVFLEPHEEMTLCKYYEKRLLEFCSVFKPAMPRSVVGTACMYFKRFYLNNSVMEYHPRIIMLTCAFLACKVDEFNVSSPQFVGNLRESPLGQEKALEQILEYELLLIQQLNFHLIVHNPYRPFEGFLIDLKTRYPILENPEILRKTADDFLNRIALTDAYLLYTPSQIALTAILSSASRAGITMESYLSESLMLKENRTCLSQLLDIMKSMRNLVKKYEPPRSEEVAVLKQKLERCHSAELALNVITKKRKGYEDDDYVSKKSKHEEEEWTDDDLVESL
Cyclin-dependent kinase 7/ cyclin H, sequence (P50613 whole entry): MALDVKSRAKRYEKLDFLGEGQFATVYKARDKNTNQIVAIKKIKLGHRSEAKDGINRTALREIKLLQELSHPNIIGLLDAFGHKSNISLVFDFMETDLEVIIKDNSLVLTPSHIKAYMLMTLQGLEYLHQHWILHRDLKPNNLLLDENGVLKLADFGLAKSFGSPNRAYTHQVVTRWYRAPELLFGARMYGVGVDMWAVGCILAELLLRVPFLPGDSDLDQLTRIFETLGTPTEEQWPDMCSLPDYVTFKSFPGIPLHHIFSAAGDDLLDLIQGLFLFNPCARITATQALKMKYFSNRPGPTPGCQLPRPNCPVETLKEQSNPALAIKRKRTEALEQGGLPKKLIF
Mitogen-activated protein kinase 1, sequence (P63086 whole entry): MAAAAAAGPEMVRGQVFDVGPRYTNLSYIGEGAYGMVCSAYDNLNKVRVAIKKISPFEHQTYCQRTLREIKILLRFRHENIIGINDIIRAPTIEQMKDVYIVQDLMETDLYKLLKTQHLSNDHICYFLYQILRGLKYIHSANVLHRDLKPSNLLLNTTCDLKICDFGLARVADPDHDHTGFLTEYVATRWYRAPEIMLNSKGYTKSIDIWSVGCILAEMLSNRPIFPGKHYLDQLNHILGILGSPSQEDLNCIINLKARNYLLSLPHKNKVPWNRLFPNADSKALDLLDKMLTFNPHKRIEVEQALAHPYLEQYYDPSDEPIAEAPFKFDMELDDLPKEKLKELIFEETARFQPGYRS
Dual specificity protein kinase CLK4 (Homo sapiens, UniProt Q9HAZ1), sequence (Q9HAZ1 whole entry, looked up): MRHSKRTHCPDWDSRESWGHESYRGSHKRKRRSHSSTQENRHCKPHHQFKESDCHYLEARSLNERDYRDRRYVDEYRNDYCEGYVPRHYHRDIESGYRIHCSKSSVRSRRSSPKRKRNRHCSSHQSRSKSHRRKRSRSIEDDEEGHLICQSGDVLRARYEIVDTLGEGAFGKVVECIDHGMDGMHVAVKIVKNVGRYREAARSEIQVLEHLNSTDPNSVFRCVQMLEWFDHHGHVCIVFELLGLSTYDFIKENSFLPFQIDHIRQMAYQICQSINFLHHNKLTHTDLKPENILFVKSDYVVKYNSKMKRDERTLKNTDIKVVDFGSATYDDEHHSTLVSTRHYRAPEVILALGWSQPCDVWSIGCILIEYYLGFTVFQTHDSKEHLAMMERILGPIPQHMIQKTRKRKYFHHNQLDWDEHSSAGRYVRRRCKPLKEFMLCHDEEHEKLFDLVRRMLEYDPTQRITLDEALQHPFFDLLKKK

`O=C(O)c1ccc2c(c1)nc(Nc1cccc(Cl)c1)c1ccncc12`: the outcome in the assay on HT-22 [1] was inactive.
On to `COc1cc2c(cc1OC)C(=O)C(CC1CCN(Cc3ccccc3)CC1)C2` (stereo unspecified), for which the inhibition entry in [2], in assay [3], in [4] and in assay [5] was “inactive” in each case.
Turning to `Nc1c2c(nc3ccccc13)CCCC2`, the inhibition result in assay [2], in [3], in assay [4] and in [5] was “inactive” throughout.
Consider `CC12CC3CC(C)(C1)CC(N)(C3)C2`, for which the inhibition result in [2], in [3], in assay [4] and in assay [5] was “inactive” each time.
With `COc1ccc2c3c1O[C@H]1C[C@@H](O)C=C[C@@]31CCN(C)C2`, the inhibition result in [2], in [3], in [4] and in assay [5] was “inactive” throughout.
As for `Nc1ccc(C(=O)Nc2cccc(-c3nc(N4CCOCC4)c4oc5ncccc5c4n3)c2)cn1`, the outcome in the assay with HT-22 [1] was inactive.
With `O=C1Nc2cc(Br)ccc2/C1=C1/N=c2ccccc2=C1NO`, the inhibition result with HT-22 [6] was “Active”.
Consider `CCN(C)C(=O)Oc1cccc([C@H](C)N(C)C)c1`, for which the inhibition entry in assay [2], in assay [3], in assay [4] and in [5] was “inactive” in each case.
A word on the IC50: it is the concentration that gives 50% inhibition. Consider `COc1ccc2c(c1)[nH]c1c(C)nccc12` [HARMINE], for which the IC50 in assay [7] was 50 nM; in assay [9], 210 nM; in assay [12], 19000 nM; in [13] it was above 10000 nM; in assay [14] it was 72 nM; on CDK9/cyclin T1 it was 720 nM. Moreover, the concentration for half-maximal inhibition (IC50) was above 30000 nM in assay [15]; 120 nM in [16]; 1800 nM in assay [17]; above 10000 nM in assay [19]; 9500 nM in [20]; 18000 nM in assay [21]. For the same molecule, the IC50 in [22] is above 10000 nM; in assay [23], above 30000 nM; in assay [24], above 10000 nM; in assay [27], at least 10000 nM; in assay [29], 280 nM. The result in assay [8], in assay [10], in assay [11], in assay [18] and in assay [25] was Active. The inhibition result in assay [26] is “inactive”. In addition, the inhibition entry in assay [28] is “Active”.
Take `O=C1Cc2c([nH]c3ccc([N+](=O)[O-])cc23)-c2ccccc2N1`: in the assay on HT-22 [1], the outcome was Active. Besides, the inhibition result with HT-22 [30] and in the assay on HT-22 [6] was “Active” in each case. Further, in [31], the inhibition result is “inactive”.
